pEC50: −log10 of the molar value. ≈ marks a conversion by molar mass, not a printed value. Calls of active or inactive are those of the source. The rule behind the calls is not given here.
Legend:
Plasmodium berghei [1] = assay: Antiplasmodial activity against Plasmodium berghei infected in NMRI mouse assessed as reduction in parasitemia at 3 mg/kg, po QD for 4 days; format: functional; parameters: scale not given: the % may be the effect or the level left; conditions: time 4 day
In short: (§1)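 Female NMRI mice (n=3 per group, randomized, not blinded) infected with GFP-transfected P. berghei ANKA. Oral dosing once daily for 4 days in 10% DMSO/40% PEG400/50% water or HPMC suspension vehicle. Parasitaemia measured by flow cytometry on blood collected 96 h after infection. Mice watched for toxicity over 4 h post-dose each day.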

Plasmodium falciparum [2] = assay: Antiplasmodial activity against drug resistant Plasmodium falciparum K1 by [3H]hypoxanthine incorporation assay; format: functional, organism-based
In short: (§2)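 Strains (K1, W2, 7G8, TM90C2A, D6, V1/S resistant; NF54 sensitive) cultured by the Trager and Jensen method; EC50 determined in vitro from [3H]hypoxanthine incorporation.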

Plasmodium berghei [3] = assay: Antiplasmodial activity against Plasmodium berghei ANKA infected in NMRI mouse assessed as reduction in parasitemia at 30 mg/kg, po QD for 4 days; format: functional; parameters: scale not given: the % may be the effect or the level left; conditions: time 4 day; in short: as §1
Plasmodium berghei [4] = assay: Antiplasmodial activity against Plasmodium berghei ookinete form assessed as growth inhibition incubated for 22 hrs by GFP-based fluorescence microscopic analysis; format: functional, organism-based
Plasmodium berghei [5] = assay: Antiplasmodial activity against Plasmodium berghei ANKA infected in NMRI mouse assessed as cure rate at 30 mg/kg, po QD for 4 days; format: functional, organism-based; conditions: time 4.0 day; in short: as §1
[6] = Half-life in Sprague-Dawley rat at 1 mg/kg, iv administered as bolus dose by UPLC-MS/MS analysis; format: ADME, organism-based; conditions: in vivo, 1 mg/kg
In short: (§3)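 Male Sprague Dawley rats (n=3/route) received an iv bolus solution at 1 mg free base/kg (5 mL/kg; 5% DMSO in saline). Blood sampled from 5 min to 30 or 48 h post-dose, mixed with two volumes water, frozen, then analysed by UPLC-MS/MS. Parameters derived from the blood concentration-time curve.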

[7] = Intrinsic clearance in CD1 mouse liver microsomes at 0.5 uM in presence of NADPH incubated upto 30 mins by UPLC-MS/MS analysis; format: ADME, Microsome; conditions: 0.5 h
In short: (§4)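 Compound at 0.5 μM incubated with female CD1 mouse, male Sprague-Dawley rat or pooled human liver microsomes (0.5 mg/mL, 50 mM potassium phosphate, pH 7.4). Reaction started with excess NADPH. Samples taken at 0-30 min, quenched in acetonitrile, analysed by UPLC-MS/MS. Verapamil used as control, single time course.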

[8] = Oral bioavailability in NMRI mouse at 10 mg/kg administered via gavage by UPLC-MS/MS analysis; format: ADME, organism-based; conditions: in vivo
In short: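 Female NMRI mice (n=3) dosed by oral gavage as a solution at 10 mg free base/kg (10 mL/kg; vehicle 5 or 10% DMSO, 40% PEG400). Blood levels measured by UPLC-MS/MS. Parameters derived from the blood concentration-time curve.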

[9] = Cmax in NMRI mouse at 3 mg/kg, po administered as gavage by UPLC-MS/MS analysis; format: ADME, organism-based; parameters: route oral, dose 3 mg/kg; conditions: in vivo
[10] = Permeability of the compound at 10 uM incubated for 5 hrs by UPLC-MS/MS analysis based PAMPA method; format: ADME; conditions: read-out: permeability
In short: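 PAMPA run on a lipid-oil-lipid tri-layer filter at pH 7.4. Compound at 10 μM in PBS (DMSO ≤5%) in donor wells, PBS in acceptor wells, kept 5 h at room temperature. Both compartments quantified by UPLC-MS/MS. Data accepted only when recovery exceeded 70%.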

Plasmodium yoelii = assay: Antiplasmodial activity against Plasmodium yoelli liver stage forms; format: functional, organism-based
[11] = AUC in Sprague-Dawley rat at 5 mg/kg, po administered via gavage by UPLC-MS/MS analysis; format: ADME, organism-based; parameters: dose 5 mg/kg; conditions: in vivo
In short: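 Male Sprague Dawley rats (n=3) gavaged with a solution at 5 mg free base/kg (10 mL/kg; 0.5% w/v HPMC, 0.4% v/v Tween 80, 0.5% v/v benzyl alcohol). Blood sampled at 5, 15, 30 min and 1, 2, 4, 6, 8, 24, 30, 48 h, diluted with two volumes water, analysed by UPLC-MS/MS.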

Plasmodium falciparum [12] = assay: Antiplasmodial activity against drug resistant Plasmodium falciparum TM90C2A by [3H]hypoxanthine incorporation assay; format: functional, organism-based; in short: as §2
Plasmodium falciparum [13] = assay: Antiplasmodial activity against drug resistant Plasmodium falciparum W2 by [3H]hypoxanthine incorporation assay; format: functional, organism-based; in short: as §2
[14] = Volume of distribution at steady state in Sprague-Dawley rat at 1 mg/kg, iv administered as bolus dose by UPLC-MS/MS analysis; format: ADME, organism-based; conditions: in vivo, 1 mg/kg; in short: as §3
[15] = Protein binding in CD1 mouse plasma measured after 5 hr by UPLC-MS/MS analysis based equilibrium dialysis method; format: ADME, cell-free; conditions: CD1, mouse, read-out: PPB (converted)
In short: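 Equilibrium dialysis of female CD1 mouse plasma spiked at 10 μg/mL (12-14 kDa membrane) against isotonic buffer for 5 h at ~37°C with shaking. Unbound fraction taken as the buffer/plasma peak-area ratio by UPLC-MS/MS. n=6 replicates, run in triplicate.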

Plasmodium falciparum [16] = assay: Antiplasmodial activity against chloroquine-sensitive Plasmodium falciparum 3D7 infected in human red blood cells assessed as growth inhibition by SYBR Green fluorescence assay; format: functional, organism-based, RBC; conditions: 3D7, Erythrocyte
In short: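 P. falciparum 3D7 grown in 5% human red cells in RPMI 1640 (pH 7.3) with 0.5% Albumax II, hypoxanthine and gentamicin at 37°C under 1% O₂/3% CO₂. Growth measured by SYBR green fluorescence (ex 485/em 528 nm), with mefloquine as assay control. EC50 calculated.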

[17] = Kinetic aqueous solubility of the compound by laser nephelometry; format: physicochemical; conditions: read-out: Kinetic_solubility
In short: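 Kinetic solubility measured by laser nephelometry. DMSO serial dilutions diluted into water to give final 100–5 μg/mL at 1.0% DMSO. Read immediately, in triplicate aliquots.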

Plasmodium falciparum [18] = assay: Antiplasmodial activity against drug resistant Plasmodium falciparum 7G8 by [3H]hypoxanthine incorporation assay; format: functional, organism-based; in short: as §2
Plasmodium berghei [19] = assay: Antiplasmodial activity against GFP-transfected Plasmodium berghei ANKA infected in NMRI mouse assessed as reduction in parasitemia by measuring effective dose administered once daily oral dose for 4 days; format: functional; conditions: 96 h, time 4 day; in short: as §1
Plasmodium berghei [20] = assay: Antiplasmodial activity against Plasmodium berghei ANKA infected in NMRI mouse assessed as reduction in parasitemia at 1 mg/kg, po QD for 4 days; format: functional; parameters: scale not given: the % may be the effect or the level left; conditions: time 4 day; in short: as §1
[21] = Intrinsic clearance in human liver microsomes at 0.5 uM in presence of NADPH incubated upto 30 mins by UPLC-MS/MS analysis; format: ADME, Microsome; conditions: 0.5 h; in short: as §4
Plasmodium berghei [22] = assay: Antiplasmodial activity against Plasmodium berghei ANKA infected in NMRI mouse assessed as reduction in parasitemia at 10 mg/kg, po QD for 4 days; format: functional; parameters: scale not given: the % may be the effect or the level left; conditions: time 4 day; in short: as §1
[23] = Half-life in NMRI mouse at 1 mg/kg, iv administered as bolus dose by UPLC-MS/MS analysis; format: ADME, organism-based; conditions: in vivo
[24] = Clearance in Sprague-Dawley rat blood at 1 mg/kg, iv administered as bolus dose by UPLC-MS/MS analysis; format: ADME, organism-based; in short: as §3
[25] = Oral bioavailability in Sprague-Dawley rat at 3 mg/kg administered via gavage by UPLC-MS/MS analysis; format: ADME, organism-based; conditions: in vivo
In short: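 Oral gavage solution, 3 mg free base/kg (10 mL/kg; 0.5% w/v HPMC, 0.4% v/v Tween 80, 0.5% v/v benzyl alcohol), given to male Sprague Dawley rats (n=3). Blood taken at 5, 15, 30 min and 1, 2, 4, 6, 8, 24, 30 h, mixed with two volumes water, analysed by UPLC-MS/MS.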

Which results are given for `O=C(NCCN1CCCC1)c1cc(-c2ccc(CN3CCOCC3)cc2)nc2ccc(F)cc12` [CABAMIQUINE]?
Activity (Plasmodium berghei [1]): 99.9%; pEC50 (Plasmodium falciparum [2]): 9.40; Activity (Plasmodium berghei [3]): 99.9%; pEC50 (Plasmodium berghei [4]): 8.30; Activity (Plasmodium berghei [5]): Active; t1/2 [6]: 10 h; CLH [7]: < 0.5 mL/min/g; bioavailability [8]: 74%; Cmax [9]: 90 ng/mL; Papp at 5 h, 10 µM [10]: 7.3 ×10⁻⁶ cm/s; pEC50 (Plasmodium yoelii): 9.00; AUC [11]: 3340 ng·h/mL; pEC50 (Plasmodium falciparum [12]): 9.40; pEC50 (Plasmodium falciparum [13]): 9.40; Vdss [14]: 15 L/kg; fraction unbound at 5 h [15]: 0.37; pEC50 (Plasmodium falciparum [16]): 9.00; solubility kinetic [17]: 216 µM (≈ 99.9 µg/mL); pEC50 (Plasmodium falciparum [18]): 9.40; ED90 (Plasmodium berghei [19]): 0.1 mg/kg; Activity (Plasmodium berghei [20]): 99.9%; CLH [21]: <= 1.1 ml/min/g; Activity (Plasmodium berghei [22]): 99.9%; t1/2 [23]: 16 h; clearance [24]: 18 mL/min/kg; bioavailability [25]: 84%

From ChEMBL document CHEMBL4680079, “Discovery of a Quinoline-4-carboxamide Derivative with a Novel Mechanism of Action, Multistage Antimalarial Activity, and Potent in Vivo Efficacy” (J Med Chem, 2016)
